In brackets after ≈: the same amount, converted by molar mass. Several values for one entry are separate records, joined by “and”; a condition that tells them apart may be missing. Equal values may be shown once.

The text below walks through data of ChEMBL document CHEMBL1124192, “Cyclopentenylcytosine. A carbocyclic nucleoside with antitumor and antiviral properties” (J Med Chem, 1988).

The test system of data set [1] is Vesicular stomatitis virus. Briefly: Inhibitory dose of compound required to inhibit cytopathogenic effects of vesicular stomatitis RNA virus with indiana strain in L929 cells. The class given is functional. For orientation: Protection from cytopathic effect is a common read-out in antiviral testing.
Data set [2] concerns Vesicular stomatitis virus. Put plainly: Tested for inhibition of virus-induced cytopathogenic effect and cytotoxicity of compound against vesicular stomatitis RNA virus with indiana strain in L929 cell. The class given is functional.
Data set [3] in a line: Ratio of minimum drug concentration to ID50 of the compound (Indiana strain). The class given is ADME.
The test system of data set [4] is Human alphaherpesvirus 2. Briefly: Dose of compound required to inhibit the herpes simplex type-2 MS virus induced cytopathogenic effects. The class given is functional. The note with it: read-out: ID50 (the source's name). In short, it runs like this: (§1)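 Southern Research CPE inhibition test in Vero host cells. Confluent monolayers in 96-well plates received drug (minimum seven concentrations, cytotoxic to noncytotoxic) plus virus at 32 CCID50 per 0.1 mL, in triplicate, with cell, virus and drug-cytotoxicity controls. Incubated at 37 °C, 2% CO2. CPE scored microscopically at 3–4 days. VR = 0.1 × sum of CE-grade differences from virus control, halved for partially cytotoxic wells.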

Data set [5] concerns Human alphaherpesvirus 2. Briefly: Degree of inhibition of virus-induced cytopathogenic effect and the degree of cytotoxicity produced by compound against herpes simplex type-2 MS virus. The class given is functional. The method in brief:
as §1

The subject of data set [6] is Human alphaherpesvirus 1. Put plainly: Dose of compound required to inhibit the herpes simplex type-1 virusE-377(TK+ ) induced cytopathogenic effects. The class given is functional. The note with it: read-out: ID50 (the source's name). In short, it runs like this:
as §1

The subject of data set [7] is Human alphaherpesvirus 1. Briefly: Degree of inhibition of virus-induced cytopathogenic effect and the degree of cytotoxicity produced by compound against herpes simplex type-1 virus E-377(TK+ ). The class given is functional. The method in brief: as §1
In data set [8] the test system is unidentified influenza virus. Briefly: Inhibitory dose of compound required to inhibit cytopathogenic effects of influenza virus with A2/Aichi/2/68 strain in MDCK cells. The note with it: read-out: ID50 (the source's name). The class given is functional.
Data set [9] deals with unidentified influenza virus. Briefly: Tested for inhibition of virus-induced cytopathogenic effect and cytotoxicity of compound against influenza virus with A2/Aichi/2/68 strain in MDCK cell. The class given is functional.
Data set [10] concerns Japanese encephalitis virus. Put plainly: Tested for inhibition of virus-induced cytopathogenic effect and cytotoxicity of compound against Japanese encephalitis virus with […] strain in vero cell. The class given is functional.
Data set [11] has as its system Japanese encephalitis virus. Put plainly: Inhibitory dose of compound required to inhibit cytopathogenic effects of Japanese encephalitis virus with […] strain in vero cells. The class given is functional. Conditions: read-out: ID50 (the source's name).
Data set [12] relates to Punta Toro virus. Briefly: Tested for inhibition of virus-induced cytopathogenic effect and cytotoxicity of compound against Punta toro virus with adames strain in vero cell. The class given is functional.
Data set [13] relates to Punta Toro virus. Put plainly: Inhibitory dose of compound required to inhibit cytopathogenic effects of Punta toro virus with adames strain in vero cells. The class given is functional. The note with it: read-out: ID50 (the source's name).
The nature of data set [14]: Ratio of minimum drug concentration to ID50 of the compound(Adems strain). The class given is ADME.
For data set [15], the system named is Yellow fever virus. Briefly: Inhibitory dose of compound required to inhibit cytopathogenic effects yellow fever (virus) with Asibi strain in vero cell. The note with it: read-out: ID50 (the source's name). The class given is functional.
The subject of data set [16] is Yellow fever virus. Put plainly: Tested for inhibition of virus-induced cytopathogenic effect and cytotoxicity of compound against yellow fever (virus) with Asibi strain in vero cell. The class given is functional.
For data set [17], the system named is Human alphaherpesvirus 1. Briefly: Degree of inhibition of virus-induced cytopathogenic effect and the degree of cytotoxicity produced by compound against herpes simplex type-1 virus HF(TK- ). The class given is functional. The method in brief: as §1
For data set [18], the system named is Human alphaherpesvirus 1. Put plainly: Dose of compound required to inhibit the herpes simplex type-1 virus HF(TK- )induced cytopathogenic effects. The class given is functional. In short, it runs like this: as §1

With `Nc1nccc2c1ncn2[C@@H]1C[C@H](CO)[C@@H](O)[C@H]1O` [3-DEAZAARISTEROMYCIN A], in data set [1], the ID50 was 4.3 µg/mL and 2 µg/mL. Also, the Virus rating in [2] was 2.1 and 3. Further, the Therapeutic index in data set [3] was found to be 1.6. For the same compound, the selectivity ratio in data set [3] (read-out: Therapeutic index) is 2.3.

Turning to `Nc1nc2c(ncn2COCCO)c(=O)[nH]1` [ACYCLOVIR], the IC50 in the data set on Human alphaherpesvirus 2 [4] stood at 5.3 µg/mL (≈ 23.5 µM); in the data set on Human alphaherpesvirus 1 [6] it was 0.7 µg/mL (≈ 3.11 µM). For the same compound, the Virus rating in the data set on Human alphaherpesvirus 2 [5] is 4.5; in the data set on Human alphaherpesvirus 1 [7], 6.7.

Consider `NC(=O)c1ncn([C@@H]2O[C@H](CO)[C@@H](O)[C@H]2O)n1` [RIBAVIRIN], for which the IC50 was 18.7 µg/mL (≈ 76.6 µM) in data set [8], 3 µg/mL (≈ 12.3 µM) in data set [11] and 20.1 µg/mL (≈ 82.3 µM) with Punta Toro virus [13]. Further, the Virus rating in data set [9] was found to be 3.6; in data set [10], 2.4; in the data set with Punta Toro virus [12], 1.8. In addition, in data set [14] (read-out: Therapeutic index), the selectivity ratio turned out to be 5.

Regarding `c1c[se]cn1` [SELENAZOLE], the IC50 in the data set with Yellow fever virus [15] came to 0.6 µg/mL (≈ 4.54 µM). The compound also showed a Virus rating with Yellow fever virus [16] of 2.4. For the same compound, the selectivity ratio in data set [14] (read-out: Therapeutic ratio) turned out to be 1.8.

`Nc1ncnc2c1ncn2[C@@H]1O[C@H](CO)[C@@H](O)[C@@H]1O` [VIDARABINE]: the Virus rating with Human alphaherpesvirus 1 [17] is 3.3 and 2.9; in the data set with Human alphaherpesvirus 2 [5] it was 1.3; with Human alphaherpesvirus 1 [7], 1.8. Further, the IC50 is 49.9 µg/mL (≈ 187 µM) with Human alphaherpesvirus 2 [4]; 2.1 µg/mL (≈ 7.86 µM) in the data set with Human alphaherpesvirus 1 [18] (Human alphaherpesvirus 1, read-out: ID50 (the source's name)); 13.6 µg/mL (≈ 50.9 µM) with Human alphaherpesvirus 1 [6]. Moreover, the ID50 in the data set with Human alphaherpesvirus 1 [18] was determined as 1.9 µg/mL (≈ 7.11 µM).
